The results in this text go back to ChEMBL document CHEMBL3045540, “Naphthalenones from a Perenniporia sp. inhabiting the larva of a phytophagous weevil, Euops chinesis” (2012).

Test [1] has as its system Alternaria longipes. Put plainly: Antifungal activity against Alternaria longipes CGMCC 3.2875 at 20 ug/ml after 48 hr by Alamar blue assay. Type of test: functional, organism-based. On the technique in general: Alamar Blue is a resazurin reagent that responds to reducing activity.
The subject of test [2] is Fusarium verticillioides. As to the kind of experiment: Antifungal activity against Fusarium verticillioides CGMCC 3.2835 at 20 ug/ml after 48 hr by Alamar blue assay. Type of test: functional, organism-based.
For test [3], the system named is Fusarium oxysporum. Put plainly: Antifungal activity against Fusarium oxysporum CGMCC 3.2830 at 20 ug/ml after 48 hr by Alamar blue assay. The test is classed as functional, organism-based.
For test [4], the system named is Fusarium graminearum. As to the kind of experiment: Antifungal activity against Fusarium graminearum CGMCC 3.2873 at 20 ug/ml after 48 hr by Alamar blue assay. The test is classed as functional, organism-based.
For test [5], the system named is Verticillium albo-atrum. Put plainly: Antifungal activity against Verticillium albo-atrum CGMCC 3.4306 at 20 ug/ml after 48 hr by Alamar blue assay. The test is classed as functional, organism-based.
The subject of test [6] is Fusarium oxysporum. Put plainly: Antifungal activity against Fusarium oxysporum CGMCC 3.2830 after 48 hr by Alamar blue assay. Type of test: functional. To be noted: CGMCC 3.2830, 48 h. Put shortly: (§1)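 NCCLS-based broth microdilution, run in triplicate. Fungi were kept on PDA, and the inoculum was grown in broth at 28 °C for 48 h, then set to a final 10^4 hyphae/mL in PDB. Samples were serially diluted from a 10 mg/mL DMSO stock, with 10% Alamar blue as indicator, and incubated at 28 °C for 48 h. Fluorescence was read at 544/590 nm. MIC was the lowest concentration giving complete growth inhibition.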

Test [7] concerns Verticillium albo-atrum. Put plainly: Antifungal activity against Verticillium albo-atrum CGMCC 3.4306 after 48 hr by Alamar blue assay. Type of test: functional. The note with it: CGMCC 3.4306, 48 h. In outline:
as §1

The test system of test [8] is Fusarium verticillioides. Put plainly: Antifungal activity against Fusarium verticillioides CGMCC 3.2835 after 48 hr by Alamar blue assay. The note with it: CGMCC 3.2835, 48 h. Type of test: functional. In outline:
as §1

Test [9] concerns Alternaria longipes. As to the kind of experiment: Antifungal activity against Alternaria longipes CGMCC 3.2875 after 48 hr by Alamar blue assay. Type of test: functional. The note with it: CGMCC 3.2875, 48 h. In outline:
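Run in triplicate per NCCLS recommendations. The strain was grown on PDA, and inoculum came from broth cultures (28 °C, 48 h), with a final suspension of 10^4 hyphae/mL in PDB. Samples were serially diluted from a 10 mg/mL DMSO stock, with 10% Alamar blue as indicator. After 28 °C for 48 h, fluorescence was read at Ex/Em 544/590 nm. MIC is the lowest concentration giving complete growth inhibition, taken from inhibition-versus-concentration plots.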

The subject of test [10] is Fusarium graminearum. As to the kind of experiment: Antifungal activity against Fusarium graminearum CGMCC 3.2873 after 48 hr by Alamar blue assay. The note with it: CGMCC 3.2873, 48 h. The test is classed as functional. Put shortly:
as §1

In brackets after ≈: the same amount, converted by molar mass. Activity calls are given as the source filed them. No cut-off for these calls is given here.

For the molecule `CCc1c(OC)cc2c(c1O)C(=O)C[C@]1(OC)OC(=O)[C@H](O)C[C@@]21O`, the outcome in [1], in test [2], in test [3], in [4] and in test [5] was inactive.

Usually MIC stands for the lowest concentration that inhibits growth of the organism. Take `CCc1c(OC)cc2c(c1O)C(=O)C=C(OC)[C@@]21C[C@@H](O)C(=O)O1` [PERENNIPORIDE A]: the MIC in [6] was 10 µg/mL (≈ 29.9 µM); in test [7], 20 µg/mL (≈ 59.8 µM); in test [8], 20 µg/mL (≈ 59.8 µM); in test [9], 10 µg/mL (≈ 29.9 µM); in test [10], 20 µg/mL (≈ 59.8 µM).

Take `CCc1c(OC)cc2c(c1O)C(=O)C[C@@]1(OC)O[C@@H](C(=O)OC)C[C@@]21O`: the outcome in test [1], in test [2], in test [3], in test [4] and in test [5] was inactive.

On to `CCc1c(OC)cc2c(c1O)C(=O)C=C(OC)[C@@]2(O)C[C@@H](O)C(=O)OC`, for which the outcome in test [1], in [2], in [3], in [4] and in test [5] was inactive.

For the molecule `COC(=O)Nc1nc2ccccc2[nH]1` [CARBENDAZIM], the minimal inhibitory concentration (MIC) in test [6] was 0.63 µg/mL (≈ 3.3 µM); in test [7] it was 0.63 µg/mL (≈ 3.3 µM); in test [8] it was 0.63 µg/mL (≈ 3.3 µM); in test [10], 2.5 µg/mL (≈ 13.1 µM). The outcome in [1] was inactive.
